{"source": "ChEMBL document CHEMBL3046951", "about": "“Volatile constituents from the leaves of Callicarpa japonica Thunb. and their antibacterial activities” (2004)", "type_in_all_cases": "functional", "key": {"[1]": {"system": "Salmonella typhimurium", "experiment": "Antimicrobial activity against Salmonella enterica subsp. enterica serovar Typhimurium ATCC 14028 assessed as growth inhibition rate at 1.2 mg/l after 72 hr by spectrophotometry", "conditions": "ATCC 14028, 72 h, read-out: GI", "outline": "(§1)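 Authentic volatiles (>95% purity; 2,4-heptadienal 90%) tested against 18 h subcultures. Growth media: E. coli O157:H7 and S. aureus in tryptic soy broth at 37 °C; L. monocytogenes in tryptic soy broth at 30 °C; V. parahaemolyticus in tryptic soy broth + 3% NaCl at 37 °C; S. typhimurium in nutrient broth at 30 °C. Bioscreen C OD every 24 h for 72 h versus 10% Tween 80 control.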"}, "[2]": {"system": "Escherichia coli", "experiment": "Antimicrobial activity against Escherichia coli O157:H7 ATCC 43894 assessed as growth inhibition rate at 1.2 mg/l after 72 hr by spectrophotometry", "conditions": "O157:H7 ATCC 43894, 72 h, read-out: GI"}, "[3]": {"system": "Vibrio parahaemolyticus", "experiment": "Antimicrobial activity against Vibrio parahaemolyticus ATCC 33844 assessed as growth inhibition rate at 1.2 mg/l after 72 hr by spectrophotometry", "conditions": "ATCC 33844, 72 h, read-out: GI", "outline": "as §1"}, "[4]": {"system": "Bacillus cereus", "experiment": "Antimicrobial activity against Bacillus cereus ATCC 11778 assessed as growth inhibition rate at 1.2 mg/l after 72 hr by spectrophotometry", "conditions": "ATCC 11778, 72 h, read-out: GI", "outline": "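Pure volatile compounds (>95% purity; 2,4-heptadienal 90%) identified in the leaf extract were tested against B. cereus ATCC 11778 in nutrient broth at 30 °C. The inoculum was grown 24 h, then subcultured (0.1 mL into 9.9 mL) for 18 h. Optical density was read in a Bioscreen C every 24 h for 72 h against a 10% Tween 80 control.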"}, "[5]": {"system": "Staphylococcus aureus", "experiment": "Antimicrobial activity against Staphylococcus aureus ATCC 25923 assessed as growth inhibition rate at 1.2 mg/l after 72 hr by spectrophotometry", "conditions": "ATCC 25923, 72 h, read-out: GI", "outline": "as §1"}, "[6]": {"system": "Listeria monocytogenes", "experiment": "Antimicrobial activity against Listeria monocytogenes ATCC 19111 assessed as growth inhibition rate at 1.2 mg/l after 72 hr by spectrophotometry", "conditions": "ATCC 19111, 72 h, read-out: GI", "outline": "as §1"}, "[7]": {"system": "Listeria monocytogenes", "experiment": "Antimicrobial activity against Listeria monocytogenes ATCC 19111 assessed as growth inhibition rate at 11.64 mg/l after 72 hr by spectrophotometry", "conditions": "ATCC 19111, 72 h, read-out: GI", "outline": "(§2)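 L. monocytogenes was grown at 30 °C in tryptic soy broth, subcultured for 18 h, and exposed to pure volatile compounds (>95% purity). Growth was followed by Bioscreen C optical density every 24 h for 72 h against a 10% Tween 80 control.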"}, "[8]": {"system": "Bacillus cereus", "experiment": "Antimicrobial activity against Bacillus cereus ATCC 11778 assessed as growth inhibition rate at 11.64 mg/l after 72 hr by spectrophotometry", "conditions": "ATCC 11778, 72 h, read-out: GI", "outline": "(§3)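 Pure volatile compounds (purity >95%; one at 90%) were tested against B. cereus ATCC 11778. The strain was grown at 30 °C in nutrient broth for 24 h, then subcultured for 18 h. Optical density was read in a Bioscreen C every 24 h for 72 h, with 10% Tween 80 as the control.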"}, "[9]": {"system": "Staphylococcus aureus", "experiment": "Antimicrobial activity against Staphylococcus aureus ATCC 25923 assessed as growth inhibition rate at 11.64 mg/l after 72 hr by spectrophotometry", "conditions": "ATCC 25923, 72 h, read-out: GI"}, "[10]": {"system": "Escherichia coli", "experiment": "Antimicrobial activity against Escherichia coli O157:H7 ATCC 43894 assessed as growth inhibition rate at 11.64 mg/l after 72 hr by spectrophotometry", "conditions": "O157:H7 ATCC 43894, 72 h, read-out: GI"}, "[11]": {"system": "Vibrio parahaemolyticus", "experiment": "Antimicrobial activity against Vibrio parahaemolyticus ATCC 33844 assessed as growth inhibition rate at 11.64 mg/l after 72 hr by spectrophotometry", "conditions": "ATCC 33844, 72 h, read-out: GI"}, "[12]": {"system": "Salmonella typhimurium", "experiment": "Antimicrobial activity against Salmonella enterica subsp. enterica serovar Typhimurium ATCC 14028 assessed as growth inhibition rate at 11.64 mg/l after 72 hr by spectrophotometry", "conditions": "ATCC 14028, 72 h, read-out: GI", "outline": "(§4)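 Salmonella Typhimurium ATCC 14028 grown in nutrient broth at 30 °C, precultured 24 h, then subcultured 1:100 for 18 h before testing. Single volatile compounds (>95% pure) were added. OD was read every 24 h over 72 h in a Bioscreen C, with 10% Tween 80 as the comparison control.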"}, "[13]": {"system": "Staphylococcus aureus", "experiment": "Antimicrobial activity against Staphylococcus aureus ATCC 25923 assessed as growth inhibition rate at 143.24 mg/l after 72 hr by spectrophotometry", "conditions": "ATCC 25923, 72 h, read-out: GI"}, "[14]": {"system": "Bacillus cereus", "experiment": "Antimicrobial activity against Bacillus cereus ATCC 11778 assessed as growth inhibition rate at 143.24 mg/l after 72 hr by spectrophotometry", "conditions": "ATCC 11778, 72 h, read-out: GI", "outline": "as §3"}, "[15]": {"system": "Salmonella typhimurium", "experiment": "Antimicrobial activity against Salmonella enterica subsp. enterica serovar Typhimurium ATCC 14028 assessed as growth inhibition rate at 143.24 mg/l after 72 hr by spectrophotometry", "conditions": "ATCC 14028, 72 h, read-out: GI", "outline": "as §4"}, "[16]": {"system": "Escherichia coli", "experiment": "Antimicrobial activity against Escherichia coli O157:H7 ATCC 43894 assessed as growth inhibition rate at 143.24 mg/l after 72 hr by spectrophotometry", "conditions": "O157:H7 ATCC 43894, 72 h, read-out: GI"}, "[17]": {"system": "Vibrio parahaemolyticus", "experiment": "Antimicrobial activity against Vibrio parahaemolyticus ATCC 33844 assessed as growth inhibition rate at 143.24 mg/l after 72 hr by spectrophotometry", "conditions": "ATCC 33844, 72 h, read-out: GI"}, "[18]": {"system": "Listeria monocytogenes", "experiment": "Antimicrobial activity against Listeria monocytogenes ATCC 19111 assessed as growth inhibition rate at 143.24 mg/l after 72 hr by spectrophotometry", "conditions": "ATCC 19111, 72 h, read-out: GI", "outline": "as §2"}}, "data": [{"smiles": "CC=O", "values": [{"measurement": "inhibition of growth at 1.2 µg/mL", "setting": "[1]", "result": 15.4, "unit": "%"}, {"measurement": "inhibition of growth at 1.2 µg/mL", "setting": "[2]", "result": 5.3, "unit": "%"}, {"measurement": "inhibition of growth at 1.2 µg/mL", "setting": "[3]", "result": 11.1, "unit": "%"}, {"measurement": "inhibition of growth at 1.2 µg/mL", "setting": "[4]", "result": 1.2, "unit": "%"}, {"measurement": "inhibition of growth at 1.2 µg/mL", "setting": "[5]", "result": 2.8, "unit": "%"}, {"measurement": "inhibition of growth at 1.2 µg/mL", "setting": "[6]", "result": 10, "unit": "%"}]}, {"smiles": "CC1=C[C@@H]2C(=C(C)CC[C@H]2C(C)C)CC1", "values": [{"measurement": "inhibition of growth at 11.64 µg/mL", "setting": "[7]", "result": 15.7, "unit": "%"}, {"measurement": "inhibition of growth at 11.64 µg/mL", "setting": "[8]", "result": 20.3, "unit": "%"}, {"measurement": "inhibition of growth at 11.64 µg/mL", "setting": "[9]", "result": 26.3, "unit": "%"}, {"measurement": "inhibition of growth at 11.64 µg/mL", "setting": "[10]", "result": 9.5, "unit": "%"}, {"measurement": "inhibition of growth at 11.64 µg/mL", "setting": "[11]", "result": 32.5, "unit": "%"}, {"measurement": "inhibition of growth at 11.64 µg/mL", "setting": "[12]", "result": 4.3, "unit": "%"}]}, {"smiles": "C=C1CC[C@@H]2[C@H]([C@@H]3[C@H](C)CC[C@@H]13)C2(C)C", "note": "[(-)-AROMADENDRENE II]", "values": [{"measurement": "inhibition of growth at 143.24 µg/mL", "setting": "[13]", "result": 61.5, "unit": "%"}, {"measurement": "inhibition of growth at 143.24 µg/mL", "setting": "[14]", "result": 72.3, "unit": "%"}, {"measurement": "inhibition of growth at 143.24 µg/mL", "setting": "[15]", "result": 36.4, "unit": "%"}, {"measurement": "inhibition of growth at 143.24 µg/mL", "setting": "[16]", "result": 24.2, "unit": "%"}, {"measurement": "inhibition of growth at 143.24 µg/mL", "setting": "[17]", "result": 45.6, "unit": "%"}, {"measurement": "inhibition of growth at 143.24 µg/mL", "setting": "[18]", "result": 28, "unit": "%"}]}]}
